Measurements taken from article PMC4258470 (Journal of molecular biology, 2014).

Legend:
[1] = biological target: T1, TAZ2 domain of CBP (residues 1764–1855) (Mus musculus, UniProt P45481); experiment: 1H-15N HSQC NMR titration of 15N-TAZ2; assay type: binding; details: TAZ2 vs TAZ1 of CBP; fluorescence and NMR
T1 sequence (P45481 1764-1855): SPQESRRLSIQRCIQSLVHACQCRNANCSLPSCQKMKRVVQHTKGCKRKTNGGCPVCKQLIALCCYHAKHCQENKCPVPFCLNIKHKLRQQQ

pRb in BJ cells = experiment: pRb level by Western blot, BJ cells; assay type: cell-based, human; details: retroviral transduction, vs control vector (BP); lysates and IP
Summary of the method: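 Human BJ fibroblasts (DMEM, 10% calf serum) retrovirally transduced with LXSN control vector or E7 and G418-selected (600 μg/ml). Sonicated in NETN buffer with phosphatase, deacetylase and protease inhibitors. Both lysates and anti-pRb immunoprecipitates (0.8–1.0 mg extract) resolved on 7–8% SDS-PAGE and Western blotted with anti-pRb, ECL detection.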

[2] = tested on: TAZ2 domain of CBP with pRb-AB; experiment: 1H-15N HSQC NMR of 15N-TAZ2 with E7; assay type: binding, mouse; details: 15N-TAZ2:E7:pRb-AB 1:0.25:1; NMR buffer pH 6.8
[3] = tested on: pRb acetylation in BJ cells; experiment: In-cell pRb acetylation assay; assay type: cell-based, human; details: retroviral transduction, vs control vector (BP)
Summary of the method: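 Human BJ foreskin fibroblasts (DMEM, 10% calf serum) stably transduced with LXSN control vector or E7 retrovirus and selected in 600 μg/ml G418. Lysed by sonication in NETN containing butyrate, TSA, phosphatase and protease inhibitors. Anti-pRb IP from 0.8–1.0 mg extract, SDS-PAGE, blots probed for acetyl-lysine and pRb, ECL. Background-corrected AcK/pRb band ratio normalised to vector, mean of two independent experiments.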

[4] = biological target: T1, TAZ2 domain of CBP (residues 1764–1855); experiment: Fluorescence anisotropy, competition with ppE7; assay type: binding; details: phosphorylated vs non-phosphorylated (Table 1)
TAZ2 domain of CBP = experiment: In vitro GB1 pulldown, TAZ2; assay type: binding, mouse; details: H6GB1 alone as negative control; legend refers to TAZ1 and TAZ2
p130 = details: in vitro; cited from earlier work
[5] = tested on: HPV E2 transcriptional activity; details: cited from earlier work
p300 TAZ1 domain = details: read-out: affinity measured by sedimentation equilibrium for p300 TAZ1; 4°C; cited from earlier work
pRb in MEF cells = experiment: pRb level by Western blot, MEF cells; assay type: cell-based, mouse; details: floxed CBP/p300 MEF, prior to Cre
Summary of the method: (§1)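 Primary mouse embryonic fibroblasts homozygous for floxed CBP and p300 alleles, grown in DMEM with 10% calf serum, stably transduced with LXSN-E7 retrovirus and selected in 600 μg/ml G418. Lysed in NETN with inhibitors. pRb immunoprecipitated from 0.8–1.0 mg extract, 7–8% SDS-PAGE, PVDF blots probed with anti-pRb or anti-acetyl-lysine, ECL.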

cellular transformation = details: epithelial cells, E7 alone; cited from earlier work
[6] = tested on: pRb acetylation in MEF cells; experiment: In-cell pRb acetylation assay, MEF cells; assay type: cell-based, mouse; details: for pRb acetylation, MEF cells before Cre treatment: floxed CBP/p300 MEF, prior to Cre
Summary of the method: as §1

[7] = tested on: N-terminal region of p300, encompassing the TAZ1 (or CH1) domain; details: buffer containing 2.5 mM EDTA; cited from earlier work
[8] = tested on: p53 transcriptional activity; details: in cells; cited from earlier work
pocket domain of pRb = details: read-out: Kd for pRb; pRb pocket domain (pRb-AB); cited from earlier work

## 16-E7(1-51): construct containing the disordered CR1 and CR2 domains, residues M1-H51, of HPV16 E7
[1]
  tighter binding to TAZ2 than to TAZ1: ~ 1000 -fold
pRb in BJ cells
  pRb level, BJ cells: comparable to control cells
[2]
  ternary complex (TAZ2:E7:pRb-AB) formation by NMR: unable to support ternary complex formation
[3]
  pRb acetylation, BJ cells: comparable to control cells
[4]
  enhancement of binding to TAZ2 by CKII phosphorylation of Ser31 and Ser32: 3 -fold

## p53(13-61): p53 residues 13-61, positive control
TAZ2 domain of CBP
  pulldown signal vs H6GB1 background: bind significantly above the background signal

## E7(1-98): full length high-risk HPV16 E7 (residues 1-98), homodimer
p130
  enhancement of p300-mediated acetylation of p130: enhances p300-mediated acetylation of the retinoblastoma protein family member p130
[5]
  repression of HPV E2 transcriptional activity: represses HPV E2 transcriptional activity
pRb in BJ cells
  pRb level, BJ cells: decreased levels of pRb
p300 TAZ1 domain
  Kd: 900 to 3500 nM
pRb in MEF cells
  pRb level, MEF cells before Cre treatment: significantly decreased levels of pRb
Cellular transformation
  transformation and immortalization: sufficient to transform and immortalize epithelial cells, albeit with lower efficiency
[6]; Cre-treated MEF cells, listed as full-length HPV16 E7
  E7-induced pRb acetylation, MEF cells lacking CBP/p300: acetylation levels were substantially decreased in CBP/p300^−/− cells
[6]; listed as E7
  pRb acetylation, MEF cells before Cre treatment: increased levels of pRb acetylation
[6]; listed as full-length HPV16 E7
  pRb acetylation, MEF cells before Cre treatment: Enhanced acetylation of pRb
[3]; listed as E7
  pRb acetylation, BJ cells: increased levels of acetylation
[3]; listed as full-length E7
  pRb acetylation, BJ cells: enhanced
[3]; listed as full-length HPV16 E7
  pRb acetylation, BJ cells: Enhanced acetylation of pRb
[7]
  interaction with p300 regions in GST pulldown: interacts most strongly with the N-terminal region of p300, encompassing the TAZ1 (or CH1) domain
[8]
  inhibition of p53 transcriptional activity: inhibit p53 transcriptional activity in cells

## STAT1(710-750): STAT1 residues 710-750, positive control (SEVHPSRLQTTDNLLPMSPEEFDEVSRIVGSVEFDSMMNTV)
TAZ2 domain of CBP
  pulldown signal vs H6GB1 background: bind significantly above the background signal

## pp16-E7(1-51): HPV16 E7(1-51) phosphorylated by casein kinase II (CKII) at serines 31 and 32
Pocket domain of pRb
  Kd: 2 nM
